Bioassay records deposited in PubChem BioAssay by several laboratories.
SR-BI DiI-HDL act = activators of SR-BI mediated HDL lipid uptake; CHO ldlA[mSR-BI] cells, DiI-HDL uptake fluorescence, 3 h; 100 = double the neutral-control signal; activation, % at 12.5 µM; hit rate 0.096% among 320,000; AID 504775;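 active = mean replicate activation of at least 60% and every replicate at or above 60%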;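 also: 0% = median plate neutral-control signal and 100% = twice that signal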
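Test system: SR-BI-overexpressing, LDLR-lacking CHO cells; Also added: labelled HDL, 10 µg/mL; Measured by: bottom-read cell fluorescence after medium removal, ex 550/em 595 nm; Timing: 3 h uptake period with compound, 37 °C; Buffer or medium: F12, 0.5% BSA, 25 mM HEPES; Doses: single compound concentration, delivered by pin transfer.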
CAL PDZ FP-1 = blocks peptide binding to the human CAL PDZ domain | hit rate 0.92% among 300,000 | purified CAL PDZ, TMR-peptide fluorescence polarization, 1 h | AID 602252 | Q9HD26 | inhibition, % at 24.9 µM;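 active = mean inhibition of at least 30% with at least half of replicates also reaching 30%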;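 also: 0% = DMSO neutral control and 100% = excess unlabeled competitor peptide PRC23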
CAL PDZ FP-2 = blocks peptide binding to human CAL PDZ domain | AID 504414 | Q9HD26 | hit rate 0.02% among 330,000 | purified CAL PDZ, TMR-peptide fluorescence polarization, 1 h | inhibition, % at 20 µM;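 active = highest replicate inhibition of at least 40%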;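 also: plate controls were DMSO neutral control wells for no effect and unlabeled competitor peptide control wells for full effect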
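material = purified tagged CAL PDZ domain construct (CerCALP) | buffer or medium = sodium phosphate/NaCl buffer pH 7.4 with TCEP, IgG, Thesit | reagent = TMR-labelled reporter peptide T*-PRC34 bound in PDZ groove | incubation = 1 h room-temperature incubation prior to read | measured by = fluorescence polarization (mP) | evaluation = percent inhibition from loss of millipolarization | control set = unlabelled peptide and DMSO controls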
SR-BI HDL uptake = blocks mouse SR-BI lipid uptake from DiI-HDL; inhibition, % at 12.5 µM; Q61009; hit rate 0.96% among 320,000; AID 488896; ldlA[mSR-BI] CHO cells, DiI-HDL uptake fluorescence, 3 h;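 active = mean replicate inhibition of at least 70% and a set share of replicates each scoring 70 or more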;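 also: 0% = median of neutral control wells and 100% = median of positive control wells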
Target sequence (Q61009 whole entry, looked up): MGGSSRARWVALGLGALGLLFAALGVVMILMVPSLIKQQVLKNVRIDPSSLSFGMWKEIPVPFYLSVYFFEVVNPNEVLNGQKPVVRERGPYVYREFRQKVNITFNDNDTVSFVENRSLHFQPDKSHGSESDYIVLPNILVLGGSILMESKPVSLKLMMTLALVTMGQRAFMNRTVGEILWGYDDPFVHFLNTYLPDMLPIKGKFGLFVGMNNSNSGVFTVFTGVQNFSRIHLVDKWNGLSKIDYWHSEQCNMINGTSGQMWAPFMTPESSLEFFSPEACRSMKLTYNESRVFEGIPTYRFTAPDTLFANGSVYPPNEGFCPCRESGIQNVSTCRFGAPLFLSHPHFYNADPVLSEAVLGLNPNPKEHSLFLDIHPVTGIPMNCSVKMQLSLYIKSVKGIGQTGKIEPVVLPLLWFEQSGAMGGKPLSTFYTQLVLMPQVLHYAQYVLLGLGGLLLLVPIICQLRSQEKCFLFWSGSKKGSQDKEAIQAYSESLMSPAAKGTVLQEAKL
ATG4B inh = blocks human ATG4B protease cleavage of LC3 substrate | Q9Y4P1 | ATG4B cleavage of LC3-PLA2, NBD-HPC fluorescence, 1 h | inhibition, % at 8.33 µM | hit rate 0.51% among 340,000 | AID 504462; in the data active = inhibition above about 40%
* hit, by the source's call; · = no result shown. An excerpt weighted towards active compounds, which were near 2.3% of everything screened.

SMILES | SR-BI DiI-HDL act | CAL PDZ FP-1 | CAL PDZ FP-2 | SR-BI HDL uptake | ATG4B inh
CCOC(=O)C1CCCN(C(=O)c2ccc3nc(-c4cccc(OC)c4)oc3c2)C1 (stereo not given) | 2.3 | -3.4 | -1.7 | -2.3 | -2.9
O=C(Nc1ccc(Cl)c(Cl)c1)Nc1ccc(N2CCCC2)c(S(=O)(=O)Nc2ccccc2Cl)c1 | -86.3 | -3.9 | -3.8 | 86.3* | -2.0
CCOC(=O)c1cc([N+](=O)[O-])sc1N | 9.4 | 61.9* | -1.3 | -9.4 | -2.2
Nc1cc(=O)[nH]c(=O)n1CCCc1ccccc1 | 7.5 | 38.9* | -1.0 | -7.5 | 5.0
COc1ccc(C(=O)CCC(C)(C)[N+](=O)[O-])cc1OC | -1.1 | 33.0* | -0.2 | 1.1 | -0.5
Cc1c(C(C)C[C@H](C)O)oc(=O)c2c1Oc1c(C)c(C(C)C[C@H](C)O)oc(=O)c1C2 (stereo not given in full) | -3.8 | 15.7 | -0.6 | 3.8 | 1.2
COc1cc(OC)cc(C(=O)NCC2CCCN(C(=O)c3oc(C)cc3C)C2)c1 (stereo not given) | 1.7 | 46.2* | -0.5 | -1.7 | 3.2
O=C(Nc1ccc(C(=O)N2CCCCC2)cc1)C1CC1 | 14.3 | 41.9* | 0.0 | -14.3 | 2.4
O=C(Nc1ccc(F)cc1F)c1ccc(-n2cccn2)c([N+](=O)[O-])c1 | -8.1 | -0.9 | -0.5 | 8.1 | -0.5
O=C(N/N=C/c1c[nH]c2ccccc12)c1ccccc1 | -2.3 | 37.5* | -0.2 | 2.3 | -0.4
COc1ccc(Br)cc1C(=O)Nc1cccc(C)c1 | -75.4 | 5.6 | · | 75.4* | -8.5
O=C(N/N=C/c1cc2c(cc1Br)OCO2)c1ccccn1 | · | · | · | · | -5.7
O=C(CCCn1c(=S)[nH]c2cc3c(cc2c1=O)OCO3)N1CCN(c2ccccc2)CC1 | -13.8 | -2.0 | -1.5 | 13.8 | 38.0
COc1ccc(C=O)cc1Cn1ccnc1C | 18.3 | 4.2 | -0.4 | -18.3 | -1.0
CC(NC(=O)C12CC3CC(C1)CC(n1cncn1)(C3)C2)C12CC3CC(CC(C3)C1)C2 (stereo not given) | 30.7 | 56.9* | -0.4 | -30.7 | -7.1
CCCCn1c(N)c(-c2nc3ccccc3s2)c2c([N+](=O)[O-])nn(C)c(=O)c21 | -93.3 | -1.2 | -1.8 | 93.3* | 9.2
COc1cc2c(cc1OC)C(c1ccc(Br)cc1)CC(=O)N2 (stereo not given) | -1.9 | 62.3* | · | 1.9 | 0.0
Cc1ccc(-c2[nH]nc(N)c2N=Nc2cccc(Cl)c2C)cc1 | -83.6 | 0.6 | -2.2 | 83.6* | 0.7
O=C1CN(C(=S)NC(=O)c2ccc(-c3ccccc3)cc2)CCN1 | -6.6 | 42.6* | -0.8 | 6.6 | -9.7
Cc1ccc(C(=O)NCCc2ccc(S(=O)(=O)N3CCCC3)cc2)cc1 | -6.5 | 43.9* | -0.3 | 6.5 | -2.4
CCCC(C)C(=O)Nc1nc(C)c(-c2csc(Nc3ccc(Cl)cc3)n2)s1 (stereo not given) | -84.7 | -3.6 | -0.1 | 84.7* | 1.1
COc1ccc(NCC(=O)Nc2ccc(C#N)cc2)cc1Cl | -95.5 | · | -0.8 | 95.5* | 1.1
C/C(CCC1CC(C)OC1=O)=N\NC(N)=S (stereo not given) | -70.8 | 1.5 | 0.2 | 70.8* | -0.4
CCOc1ccc(N2CC(C(=O)NC3=NCCS3)CC2=O)cc1 (stereo not given) | 19.8 | · | -0.8 | -19.8 | -3.3
COc1ccccc1[C@@]1(C)ON(c2ccccc2C(F)(F)F)C1=O | 2.8 | -1.0 | -0.4 | -2.8 | 7.9
SMILES | SR-BI DiI-HDL act | CAL PDZ FP-1 | CAL PDZ FP-2 | SR-BI HDL uptake | ATG4B inh
CC(=O)c1ccc(N2CCN(C(=O)C(=O)c3cn(CC(=O)N4CCCCCC4)c4ccccc34)CC2)cc1 | -68.3 | -2.9 | -1.8 | 68.3 | -1.5
CC(=O)N(CC(=O)N(CC(=O)O)c1ccc(Cl)cc1)c1ccc(Cl)cc1 | 0.8 | -5.0 | 0.4 | -0.8 | -8.7
NN=C1c2ccccc2-c2ccc(N)cc21 | -17.5 | -0.6 | 1.5 | 17.5 | -2.6
CC(=O)N1/C(=C/c2ccc(N(C)C)cc2)C(=O)c2ccccc21 | 22.4 | -2.1 | 0.3 | -22.4 | 4.6
COc1ccc(NS(=O)(=O)c2cccc(C(=O)NNC(=O)c3ccccc3O)c2)cc1 | -72.3 | -1.9 | -2.5 | 72.3* | 4.1
COc1ccc([C@@H](C)NC(=O)c2ccc3oc(C(C)C)nc3c2)cc1 | 7.6 | -1.9 | -2.8 | -7.6 | 3.1
O=C(CN1CCN(CC(=O)Nc2ccc(OCc3ccccc3)cc2)CC1)Nc1ccc(F)cc1 | 450.6* | · | -0.8 | -450.6 | -6.7
Cc1cccc(C)c1NC(=O)Cn1nnnc1N | 11.5 | 65.9* | 7.9 | -11.5 | -6.8
Cc1cc(C[n+]2cc(Br)ccc2N)c2ncccc2c1 | · | -4.9 | -2.3 | · | 31.1
